Assay results from ChEMBL document CHEMBL4251588, “2-Alkoxycarbonyl-3-arylamino-5-substituted thiophenes as a novel class of antimicrotubule agents: Design, synthesis, cell growth and tubulin polymerization inhibition” (Eur J Med Chem, 2018).
pIC50: −log10 of the molar value. Activity calls are given as the source filed them. The calls are words filed in the database; no cut-off is given here.

Tests used:
[1] = test system: L1210; assay: Antiproliferative activity against mouse L1210 cells after 2 days by Coulter counter method; format: functional, cell-based; settings: L1210, 48 h
Outline: (§1)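 Cells suspended at 300,000–500,000 cells/mL; 100 μL suspension added to 100 μL of compound dilutions. Incubated at 37 °C for 2 days (L1210, FM3A), 3 days (CEM) or 4 days (HeLa), then counted by Coulter counter. IC50 is the concentration giving 50% inhibition of proliferation. Values are mean ± SD of two to three independent experiments.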

[2] = test system: FM3A; assay: Antiproliferative activity against mouse FM3A cells after 2 days by Coulter counter method; format: functional, cell-based; settings: 48 h
Outline: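 Cells suspended at 300,000–500,000 cells/mL; 100 μL suspension added to 100 μL of compound dilutions. Incubated at 37 °C for 2 days (L1210, FM3A), 3 days (CEM) or 4 days (HeLa), then counted by Coulter counter. Values are mean ± SD of two to three independent experiments.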

[3] = test system: CCRF-CEM; assay: Antiproliferative activity against human CEM cells after 3 days by Coulter counter method; format: functional, cell-based; settings: 72 h; outline: as §1
[4] = test system: HeLa; assay: Antiproliferative activity against human HeLa cells after 4 days by Coulter counter method; format: functional, cell-based; settings: 96 h; outline: as §1
[5] = test system: PBL; assay: Growth inhibition of resting human PBL after 72 hrs by MTT assay; format: cell-based
Outline: (§2)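 Donor PBL isolated by density gradient, washed, held overnight at 1.0 × 10^6 cells/mL in RPMI-1640 with 10% FBS. Non-adherent cells reseeded at 5 × 10^5 cells/mL, with 2.5 μg/mL PHA (proliferating) or without it (resting), then given compound dilutions. MTT viability read after 72 h. GI50 is the concentration giving 50% growth reduction; mean ± SEM of two experiments.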

[6] = test system: PBL; assay: Growth inhibition of human PHA-stimulated PBL after 72 hrs by MTT assay; format: cell-based; outline: as §2
[7] = Inhibition of bovine brain tubulin polymerization in presence of GTP by spectrophotometric analysis; design: species or system Bos taurus
Outline: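 0.4 mM GTP added, mixtures rewarmed to 30 °C in cuvettes and turbidity followed at 350 nm.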

[8] = species on record: Bos taurus; assay: Inhibition of [3H]colchicine binding to bovine brain tubulin at 5 uM relative to control
Outline: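 Reaction mixtures held 1 μM tubulin, 5 μM [3H]colchicine and 5 μM test compound. Inhibition of radiolabelled colchicine binding was measured by a previously described method.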

[9] = test system: HeLa; assay: Cell cycle arrest in human HeLa cells assessed as reduction of cells at G1 phase up to 500 uM after 24 hrs by propidium iodide staining-based flow cytometric analysis; format: functional; settings: in the assay text read “500 nM” for “500 uM”
Outline: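 5 × 10^5 HeLa cells exposed to graded compound levels for 24 h; harvested, fixed in ice-cold 70% ethanol, lysed in buffer containing RNase A and 0.1% Triton X-100, PI-stained, DNA content read by flow cytometry. Phase percentages are means ± SEM of two independent experiments.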

[10] = test system: HeLa; assay: Induction of apoptosis in human HeLa cells at 125 to 500 nM after 24 to 48 hrs by annexin V-FITC/propidium iodide staining-based flow cytometric analysis; format: functional, cell-based
Outline: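 Treated HeLa cells were harvested at 24 or 48 h and double-labeled with annexin-V-FITC, which marks exposed phosphatidylserine, and PI. Apoptotic fractions were measured by flow cytometry; mean ± SEM of three independent experiments.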

[11] = test system: HeLa; assay: Cell cycle arrest in human HeLa cells assessed as increase in cells at S phase at 500 nM after 24 hrs by propidium iodide staining-based flow cytometric analysis
[12] = test system: HeLa; assay: Cell cycle arrest in human HeLa cells assessed as accumulation of cells at G2/M phase at 500 nM after 24 hrs by propidium iodide staining-based flow cytometric analysis
[13] = test system: HeLa; assay: Cell cycle arrest in human HeLa cells assessed as increase in cyclin B1 expression after 24 hrs by Western blot analysis; format: functional, cell-based
Outline: (§3)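 HeLa cells treated for 24 or 48 h at several concentrations, washed in ice-cold PBS, lysed on ice 30 min and spun at 15000 x g, 4 °C. 10 μg protein separated by SDS-PAGE, blotted, blocked in 3% BSA, probed overnight at 4 °C with primary antibodies, peroxidase secondary and ECL detection. Stripped membranes reprobed for β-actin as loading control.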

[14] = test system: HeLa; assay: Cell cycle arrest in human HeLa cells assessed as decrease in cyclin B1 expression after 48 hrs by Western blot analysis; format: functional, cell-based; outline: as §3
[15] = test system: HeLa; assay: Cell cycle arrest in human HeLa cells assessed as decrease in Cdk1 Y15 phosphorylated protein level at 250 nM after 24 to 48 hrs by Western blot analysis; format: functional, cell-based; outline: as §3
[16] = test system: HeLa; assay: Induction of mitochondrial depolarization in human HeLa cells at 100 to 250 nM by JC-1 staining-based flow cytometric analysis; format: functional, cell-based; settings: TDE = time-dependent effect
Outline: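 Mitochondrial potential followed in HeLa cells after 6, 12, 24 or 48 h of exposure. Cells stained with the lipophilic cation JC-1 and the fraction with low Δψmt scored by flow cytometry; mean ± SEM of three independent experiments.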

[17] = test system: HeLa; assay: Induction of ROS production in human HeLa cells at 250 nM after 12 to 24 hrs by H2DCFDA staining-based flow cytometric analysis; format: functional, cell-based
Outline: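 HeLa cells treated for 6, 12, 24 or 48 h, then loaded with H2-DCFDA and ROS read by flow cytometry; mean ± SEM of three independent experiments.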

[18] = test system: HeLa; assay: Induction of apoptosis in human HeLa cells assessed as decrease in Bcl-2 levels at 100 to 250 nM after 24 hrs by Western blot analysis; format: functional, cell-based
Outline: (§4)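 HeLa cells exposed to compound for varied times, washed twice in ice-cold PBS, lysed on ice 30 min and spun 15000 x g at 4 °C. 10 μg protein per lane by SDS-PAGE, blotted, blocked in 3% BSA, primary antibodies (Bcl-2, Mcl-1) overnight at 4 °C, peroxidase secondary 60 min, ECL detection; membranes stripped and reprobed for β-actin as loading control.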

[19] = test system: HeLa; assay: Induction of apoptosis in human HeLa cells assessed as decrease in Mcl-1 levels at 100 to 250 nM after 24 hrs by Western blot analysis; format: functional, cell-based; outline: as §4
[20] = test system: HeLa; assay: Cell cycle arrest in human HeLa cells assessed as reduction in cdc25c expression at 100 nM after 24 hrs by Western blot analysis

SMILES	pIC50 [1]	pIC50 [2]	pIC50 [3]	pIC50 [4]	pIC50 [7]	inhibition [8] [%]	also measured
COC(=O)c1sc(-c2ccccc2)cc1Nc1cc(OC)c(OC)c(OC)c1	6.62	6.68	6.70	6.17	5.89	57	GI50 [5]: 45700 nM; GI50 [6]: 19000 nM; Activity [9]: Active; Activity [10]: Active; Activity [11]: Active; Activity [12]: Active
COc1ccc(/C=C\c2cc(OC)c(OC)c(OC)c2)cc1O [COMBRETASTATIN A4]	8.52	–	8.70	8.70	–	–	–
COC(=O)c1sc(-c2cccs2)cc1Nc1cc(OC)c(OC)c(OC)c1	6.89	6.80	6.80	6.80	5.92	62	GI50 [5]: 85700 nM; GI50 [6]: 29300 nM; Activity [9]: Active; Activity [13]: Dose-dependent effect; Activity [14]: Active; Activity [15]: Active; Activity [10]: Active; Activity [16]: Tde; Activity [17]: Active; Activity [18]: Active; Activity [19]: Active; Activity [20]: Active; Activity [11]: Active; Activity [12]: Active
COC(=O)c1sc(-c2ccc(C(F)(F)F)cc2)cc1Nc1cc(OC)c(OC)c(OC)c1	5.92	5.96	6.09	5.89	–	–	–
COC(=O)c1sc(-c2ccc(C)cc2)cc1Nc1cc(OC)c(OC)c(OC)c1	6.82	6.74	6.74	6.59	5.92	70	GI50 [5]: 31700 nM; GI50 [6]: 20000 nM; Activity [9]: Active; Activity [10]: Active; Activity [11]: Active; Activity [12]: Active
COC(=O)c1sc(-c2ccc(OC)cc2)cc1Nc1cc(OC)c(OC)c(OC)c1	6.57	6.60	6.64	6.08	5.70	46	–
COC(=O)c1sc(-c2ccc(Cl)cc2)cc1Nc1cc(OC)c(OC)c(OC)c1	5.96	6.06	6.06	6.06	–	–	–
CCOC(=O)c1sc(-c2ccccc2)cc1Nc1cc(OC)c(OC)c(OC)c1	5.96	6.01	6.03	5.85	–	–	–
COC(=O)c1sc(-c2ccc(F)cc2)cc1Nc1cc(OC)c(OC)c(OC)c1	6.25	6.14	6.28	6.06	5.66	41	–
COC(=O)c1sc(-c2cc(OC)c(OC)c(OC)c2)cc1Nc1cc(OC)c(OC)c(OC)c1	< 3.60	< 3.60	< 3.60	3.79	–	–	–
COC(=O)c1sc(-c2cccc(OC)c2)cc1Nc1cc(OC)c(OC)c(OC)c1	5.96	6.00	6.16	6.10	–	–	–
CCOC(=O)c1sc(-c2ccc(F)cc2)cc1Nc1cc(OC)c(OC)c(OC)c1	5.96	6.00	6.00	5.68	–	–	–
COC(=O)c1sc(-c2ccc(Cl)c(Cl)c2)cc1Nc1cc(OC)c(OC)c(OC)c1	5.24	5.34	5.48	5.30	–	–	–
CCOC(=O)c1sc(-c2ccc(OC)cc2)cc1Nc1cc(OC)c(OC)c(OC)c1	5.92	5.92	5.96	5.64	–	–	–
CCOC(=O)c1sc(-c2ccc(Cl)cc2)cc1Nc1cc(OC)c(OC)c(OC)c1	5.22	5.29	5.34	5.01	–	–	–
COC(=O)c1sc(-c2ccc(OC)c(OC)c2)cc1Nc1cc(OC)c(OC)c(OC)c1	6.32	6.37	6.33	6.05	5.57	30	–
CCOC(=O)c1sc(-c2ccc(C)cc2)cc1Nc1cc(OC)c(OC)c(OC)c1	6.09	6.09	6.12	6.11	–	–	–
COC(=O)c1sc(-c2ccc([N+](=O)[O-])cc2)cc1Nc1cc(OC)c(OC)c(OC)c1	6.00	6.03	6.12	6.00	–	–	–
CCOc1ccc(-c2cc(Nc3cc(OC)c(OC)c(OC)c3)c(C(=O)OC)s2)cc1	5.20	5.24	5.27	5.36	–	–	–
